Reference: ChEMBL document CHEMBL4406825, “Design, synthesis and preliminary bioactivity evaluations of 8-hydroxyquinoline derivatives as matrix metalloproteinase (MMP) inhibitors” (Eur J Med Chem, 2019)
Active and inactive are the calls of the source. The rule behind the calls is not given here.

Experiments:
[1] = biological target: T1, 72 kDa type IV collagenase (Homo sapiens, UniProt P08253); assay: Inhibition of recombinant human MMP2 using thiopeptide as substrate preincubated for 30 mins followed by substrate addition and measured every mins for 20 min by colorimetric assay
Target sequence in this assay (P08253 whole entry): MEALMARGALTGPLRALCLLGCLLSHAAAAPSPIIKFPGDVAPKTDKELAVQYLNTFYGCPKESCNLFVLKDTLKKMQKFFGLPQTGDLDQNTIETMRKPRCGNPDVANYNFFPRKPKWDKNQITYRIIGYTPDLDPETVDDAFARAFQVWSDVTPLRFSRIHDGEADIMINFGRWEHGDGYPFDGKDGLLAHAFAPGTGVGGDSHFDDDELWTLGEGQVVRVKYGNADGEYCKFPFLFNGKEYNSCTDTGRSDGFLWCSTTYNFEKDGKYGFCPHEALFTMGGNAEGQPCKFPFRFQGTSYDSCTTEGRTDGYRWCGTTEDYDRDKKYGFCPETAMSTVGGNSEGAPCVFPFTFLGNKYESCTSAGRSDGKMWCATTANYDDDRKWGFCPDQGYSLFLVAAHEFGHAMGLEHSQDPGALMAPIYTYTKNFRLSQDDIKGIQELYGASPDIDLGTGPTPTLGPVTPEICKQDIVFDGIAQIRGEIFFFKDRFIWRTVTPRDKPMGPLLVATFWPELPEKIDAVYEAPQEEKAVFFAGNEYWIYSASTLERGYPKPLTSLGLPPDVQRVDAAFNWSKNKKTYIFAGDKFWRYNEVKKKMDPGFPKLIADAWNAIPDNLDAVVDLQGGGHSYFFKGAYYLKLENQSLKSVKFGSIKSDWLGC

[2] = biological target: T2, Matrix metalloproteinase-9 (Homo sapiens, UniProt P14780); assay: Inhibition of recombinant human MMP9 using thiopeptide as substrate preincubated for 30 mins followed by substrate addition and measured every min for 20 mins by colorimetric assay
T2 sequence (P14780 whole entry): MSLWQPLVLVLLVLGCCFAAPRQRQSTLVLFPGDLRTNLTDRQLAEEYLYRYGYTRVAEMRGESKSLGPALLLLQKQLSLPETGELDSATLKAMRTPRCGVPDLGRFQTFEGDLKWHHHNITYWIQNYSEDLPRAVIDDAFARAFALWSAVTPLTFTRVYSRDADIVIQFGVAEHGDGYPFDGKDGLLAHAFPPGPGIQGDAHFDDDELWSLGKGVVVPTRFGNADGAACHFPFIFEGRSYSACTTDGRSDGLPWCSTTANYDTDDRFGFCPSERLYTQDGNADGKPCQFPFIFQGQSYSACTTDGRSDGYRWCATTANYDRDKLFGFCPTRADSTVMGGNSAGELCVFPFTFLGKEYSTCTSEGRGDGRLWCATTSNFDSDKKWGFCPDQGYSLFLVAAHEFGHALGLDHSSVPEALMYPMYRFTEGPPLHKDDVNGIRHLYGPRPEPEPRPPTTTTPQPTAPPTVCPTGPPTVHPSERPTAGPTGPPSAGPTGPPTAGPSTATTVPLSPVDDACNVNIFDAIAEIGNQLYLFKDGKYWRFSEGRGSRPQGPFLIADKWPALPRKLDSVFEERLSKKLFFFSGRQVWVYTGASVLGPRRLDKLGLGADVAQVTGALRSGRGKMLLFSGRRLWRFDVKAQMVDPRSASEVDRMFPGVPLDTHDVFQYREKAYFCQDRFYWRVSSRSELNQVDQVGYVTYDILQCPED

[3] = biological target: T1, 72 kDa type IV collagenase; assay: Inhibition of recombinant human MMP2 at 10 uM using thiopeptide as substrate preincubated for 30 mins followed by substrate addition and measured every min for 20 mins by colorimetric assay relative to control
How it was run: (§1)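 Colorimetric kit assay: human recombinant enzyme plus inhibitor in assay buffer for 30 min at 37 °C, then chromogenic MMP substrate added; A412 recorded each minute over 20 min. Enzyme-free blanks and inhibitor-free controls included.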
Target sequence in this assay (P08253 110-660 limits assumed): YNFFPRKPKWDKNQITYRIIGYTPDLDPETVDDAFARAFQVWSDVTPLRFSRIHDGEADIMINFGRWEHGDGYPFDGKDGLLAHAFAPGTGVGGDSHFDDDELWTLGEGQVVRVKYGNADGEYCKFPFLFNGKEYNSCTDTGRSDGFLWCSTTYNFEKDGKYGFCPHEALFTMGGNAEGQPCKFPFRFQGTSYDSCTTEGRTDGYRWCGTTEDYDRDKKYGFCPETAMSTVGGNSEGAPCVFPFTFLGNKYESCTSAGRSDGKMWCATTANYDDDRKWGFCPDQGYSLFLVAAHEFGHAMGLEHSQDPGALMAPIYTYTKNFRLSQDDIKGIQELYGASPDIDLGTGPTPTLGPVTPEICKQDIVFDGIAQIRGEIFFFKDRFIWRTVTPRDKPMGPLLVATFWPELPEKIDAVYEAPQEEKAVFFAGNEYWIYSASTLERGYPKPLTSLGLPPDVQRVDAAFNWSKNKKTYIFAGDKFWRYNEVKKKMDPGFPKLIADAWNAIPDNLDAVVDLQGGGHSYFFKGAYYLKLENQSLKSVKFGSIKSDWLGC

[4] = biological target: T2, Matrix metalloproteinase-9; assay: Inhibition of recombinant human MMP9 at 10 uM using thiopeptide as substrate preincubated for 30 mins followed by substrate addition and measured every min for 20 mins by colorimetric assay relative to control; how it was run: as §1
HL-60 = assay: Antiproliferative activity against human HL60 cells assessed as reduction in cell viability incubated for 48 hrs by MTT assay; format: functional, cell-based; conditions: HL-60, 48 h
How it was run: (§2)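 Cells grown in RPMI1640 with 10% FBS at 37°C, 5% CO2; seeded at 4000-5000 cells/well for 8 h, then exposed to a range of compound concentrations for 48 h. MTT added for 4 h, formazan dissolved in DMSO, absorbance at 570 nm; IC50 calculated from inhibition ratios.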

K562 = assay: Antiproliferative activity against human K562 cells assessed as reduction in cell viability incubated for 48 hrs by MTT assay; format: functional, cell-based; conditions: K562, 48 h; how it was run: as §2
KG-1 = assay: Antiproliferative activity against human KG1 cells assessed as reduction in cell viability incubated for 48 hrs by MTT assay; format: functional, cell-based; conditions: KG-1, 48 h; how it was run: as §2
A549 [5] = assay: Antiproliferative activity against human A549 cells assessed as reduction in cell viability incubated for 48 hrs by MTT assay; format: functional, cell-based; conditions: A549, 48 h; how it was run: as §2
PC-3 = assay: Antiproliferative activity against human PC3 cells assessed as reduction in cell viability incubated for 48 hrs by MTT assay; format: functional, cell-based; conditions: PC-3, 48 h; how it was run: as §2
MCF7 = assay: Antiproliferative activity against human MCF7 cells assessed as reduction in cell viability incubated for 48 hrs by MTT assay; format: functional, cell-based; conditions: MCF7, 48 h; how it was run: as §2
HUVEC = assay: Cytotoxicity against HUVEC assessed as reduction in cell viability incubated for 48 hrs by MTT assay; format: cell-based; conditions: Homo sapiens; how it was run: as §2
A549 [6] = assay: Inhibition of cell invasion in human A549 cells at 1 to 10 uM incubated for 24 hrs by crystal violet staining based matrigel migration assay; format: functional
How it was run: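 As the migration setup but membrane precoated with matrigel (1:10 diluted) for 2 h at 37°C: A549 pretreated 24 h at 1, 5, 10 µM, 30,000 cells in serum-free medium above, 10% FBS below, 24 h, then fixing, 0.1% crystal violet staining and counting. Three repeats, mean ± SEM.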

CN(CCCC(=O)Nc1ccc(O)c2ncccc12)c1ccccc1
IC50 [1]: > 10 µM | IC50 [2]: > 10 µM

Cc1[nH]c2ccccc2c1CCNC(=O)CNCc1cc(Cl)c2cccnc2c1O
inhibition [3]: 59.5% | inhibition [4]: 35.2% | IC50 [1]: 8.8 µM | IC50 [2]: > 10 µM

O=C(CCCCNCc1ccc(O)c2ncccc12)Nc1ccccc1
inhibition [4]: 36.5% | IC50 [1]: > 10 µM | IC50 [2]: > 10 µM

Cc1[nH]c2ccccc2c1CCNC(=O)CCCNCc1ccc(O)c2ncccc12
inhibition [3]: 44.8% | inhibition [4]: 12.3% | IC50 [1]: > 10 µM | IC50 [2]: > 10 µM

CC1(C)SCCN(S(=O)(=O)c2ccc(Oc3ccncc3)cc2)[C@H]1C(=O)NO [PRINOMASTAT]
IC50 (HL-60): > 500 µM | IC50 (K562): > 500 µM | IC50 (KG-1): > 500 µM | IC50 (A549 [5]): > 500 µM | IC50 (PC-3): > 500 µM | IC50 (MCF7): > 500 µM | IC50 (HUVEC): > 500 µM | inhibition (A549 [6]): Active

Cc1[nH]c2ccccc2c1CCNC(=O)CCCCNCc1ccc(O)c2ncccc12
inhibition [3]: 61% | inhibition [4]: 67.8% | IC50 [1]: 8.8 µM | IC50 [2]: 5.3 µM

Cc1[nH]c2ccccc2c1CCNC(=O)CCNCc1cc(Cl)c2cccnc2c1O
inhibition [4]: 73.9% | IC50 [1]: > 10 µM | IC50 [2]: > 10 µM

O=C(CCCCCN1C(=O)c2ccccc2S1(=O)=O)Nc1ccc(O)c2ncccc12
inhibition [4]: 24.3% | IC50 [1]: > 10 µM | IC50 [2]: > 10 µM

O=C(CCCCN1C(=O)c2ccccc2S1(=O)=O)Nc1ccc(O)c2ncccc12
IC50 [1]: > 10 µM | IC50 [2]: > 10 µM

O=C(CCNCc1cc(Cl)c2cccnc2c1O)Nc1ccccc1
inhibition [3]: 100% | inhibition [4]: 98.9% | IC50 [1]: 3.3 µM | IC50 [2]: 3.5 µM | IC50 (HL-60): 1.3 µM | IC50 (K562): 1.7 µM | IC50 (KG-1): 1.1 µM | IC50 (A549 [5]): 9.7 µM | IC50 (PC-3): 1.9 µM | IC50 (MCF7): 13 µM | IC50 (HUVEC): > 50 µM

Cc1nc2ccccc2n1CCC(=O)Nc1ccc(O)c2ncccc12
IC50 [1]: > 10 µM | IC50 [2]: > 10 µM

O=C(CNCc1ccc(O)c2ncccc12)Nc1ccccc1
inhibition [4]: 42.9% | IC50 [1]: > 10 µM | IC50 [2]: > 10 µM

Cc1nc2ccccc2n1CCCCCC(=O)Nc1ccc(O)c2ncccc12
inhibition [3]: 38.9% | IC50 [1]: > 10 µM | IC50 [2]: > 10 µM

O=C(CNCc1cc(Cl)c2cccnc2c1O)Nc1ccccc1
inhibition [3]: 95.8% | inhibition [4]: 78.8% | IC50 [1]: 3.2 µM | IC50 [2]: 2.1 µM | IC50 (HL-60): > 5 µM | IC50 (K562): 2.9 µM | IC50 (KG-1): 2.3 µM | IC50 (A549 [5]): 7.4 µM | IC50 (PC-3): 10 µM | IC50 (MCF7): 13 µM | IC50 (HUVEC): > 50 µM

O=C(CCCNCc1ccc(O)c2ncccc12)Nc1ccccc1
inhibition [3]: 54.5% | inhibition [4]: 83.9% | IC50 [1]: 5.7 µM | IC50 [2]: 5.1 µM
